Assay results from different studies.
Lines come from different studies, so protocols differ.
Read-out: enzyme activity
Action: inhibitor
HIPK4: Homeodomain-interacting protein kinase 4 (HIPK4, Homo sapiens, UniProt Q8NE63)
Rps6ka1: Ribosomal protein S6 kinase alpha-1 (Rps6ka1, Rattus norvegicus, UniProt Q63531)
MARK2: Serine/threonine-protein kinase MARK2 (MARK2, Homo sapiens, UniProt Q7KZI7)

COc1cc(Cl)c(C(=O)N[C@@H](CN[C@H]2CC[C@@H](N)CC2)Cc2ccc(C#N)cc2)cc1-c1ccc(CN[C@H](C)c2ccc(C)cc2)o1  remaining activity (Cyclin-dependent kinase-like 2 (CDKL2, Homo sapiens, UniProt Q92772); 1 µM): 93%
CC[C@H](C)[C@H](NC(=O)[C@H](CCC(N)=O)NC(=O)[C@H](CC(C)C)NC(=O)[C@H](CCSC)NC(=O)[C@H](CCCCN)NC(=O)[C@H](CO)NC(=O)[C@H](CO)NC(=O)[C@H](CCSC)NC(=O)[C@H](CC(C)C)NC(=O)[C@H](CC(N)=O)NC(=O)[C@@H](NC(=O)[C@@H](NC(=O)[C@H](CO)NC(=O)[C@H](CC(C)C)NC(=O)[C@H](CS)NC(=O)[C@H](CCCNC(=N)N)NC(=O)[C@H](CC(=O)O)NC(=O)[C@H](Cc1c[nH]c2ccccc12)NC(=O)[C@H](Cc1ccccc1)NC(=O)[C@H](C)NC(=O)[C@H](CCC(=O)O)NC(=O)[C@@H](N)CCCCN)C(C)C)[C@@H](C)CC)C(=O)N[C@@H](CC(N)=O)C(=O)N[C@@H](C)C(=O)O  remaining activity (Cyclin-dependent kinase 5, with p25 (CDK5, Homo sapiens, UniProt Q00535); radiometric; 50 µM, 20 min): 80%
O=C(O)c1ccc2c(c1)nc(Nc1ccc(Cl)cc1)c1ccncc12  remaining activity (HIPK4; radiometric; 1 µM): 116%
CCCOc1ccc(OC)c(F)c1C(=O)c1ccc(C(=O)N[C@@H]2CNC[C@H]2NC(=O)c2ccc3[nH]ncc3c2)cc1  remaining activity (Rps6ka1; 0.1 µM): 119%
Cc1cnc(NC2CCOCC2)nc1-n1cnc(C(=O)NC(CN)c2cc(F)cc(Cl)c2)c1 (stereo not drawn)  remaining activity (Rps6ka1; radiometric; 1 µM): 53%
Cc1ccc(C(=O)Nc2ccc(CN3CCN(C)CC3)c(C(F)(F)F)c2)cc1C#Cc1cnc2cccnn12  remaining activity (Uncharacterized serine/threonine-protein kinase SBK3 (SBK3, Homo sapiens, UniProt P0C264); 23.5 nM): 89%
N#Cc1cccc(Nc2nc3cc(C(=O)O)ccc3c3cncnc23)c1  remaining activity (HIPK4; radiometric; 1 µM): 35%
Brc1cnc(Nc2cccc(CN3CCOCC3)c2)nc1NCCc1c[nH]cn1  remaining activity (MARK2; radiometric; 1 µM): 5%
COc1cccc(CCNc2nc3cc(C(=O)O)ccc3c3cncnc23)c1  remaining activity (HIPK4; radiometric; 1 µM): 135%
Cc1nn(CC(F)(F)F)cc1Nc1nccc(NCc2ccc(S(N)(=O)=O)cc2)n1  remaining activity (MARK2; radiometric; 1 µM): 108%
O=C(O)c1ccc2c(c1)nc(NCCc1ccccc1)c1ccncc12  remaining activity (HIPK4; radiometric; 1 µM): 5%
CC1=CC(=O)c2ccccc2C1=O  remaining activity (TcPGFS (Trypanosoma cruzi, UniProt Q8I6L9); 200 µM): 68%
